Key:
[1] = target: GTPase HRas (Homo sapiens) (UniProt P01112); assay: Inhibitory [3H]GDP concentration against oncogenic Ha-ras protein (p21 Leu-61)
Summary of the method: (§1)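 Filter-binding competition: GDP-bound Ha-ras p21 (1 μM; 1 μg) with [3H]GDP (3 μM per footnote, 2 μM in methods) plus analogue over a concentration range, in 50 mM Tris-HCl pH 7.5, 10 mM DTT, 0.5 mM MgCl2, 100 mM NH4Cl, 5 mM EDTA, 45 min, 37 °C. Quenched with cold Mg2+, filtered through nitrocellulose, counted. Krel = [3H]GDP concentration/analogue concentration at 50% inhibition.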

[2] = target: GTPase HRas (Homo sapiens) (UniProt P01112); assay: Inhibitory [3H]GDP concentration against cellular p21 Ha-ras; summary of the method: as §1

Sequence of GTPase HRas (Homo sapiens) (P01112 whole entry, looked up): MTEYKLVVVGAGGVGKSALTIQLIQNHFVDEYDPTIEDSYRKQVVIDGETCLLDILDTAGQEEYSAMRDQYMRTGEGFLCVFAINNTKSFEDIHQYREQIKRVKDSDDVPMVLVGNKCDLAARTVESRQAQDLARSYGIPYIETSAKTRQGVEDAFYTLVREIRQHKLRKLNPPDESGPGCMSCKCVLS

K rel [1]	K rel [2]	SMILES
0.68	0.59	CCCCNc1nc(O)c2ncn(C3O[C@@H](COP(=O)(O)OP(=O)(O)OP(=O)(O)O)[C@H](O)[C@@H]3O)c2n1 (stereo not given in full)
1.1	1.19	O=P(O)(O)OP(=O)(O)OP(=O)(O)OC[C@@H]1OC(n2cnc3c(O)nc(NCCCCc4ccccc4)nc32)[C@@H](O)[C@H]1O (stereo not given in full)
2.1	2.28	O=P(O)(O)OP(=O)(O)OP(=O)(O)OC[C@@H]1OC(n2cnc3c(O)nc(Nc4ccc(Br)cc4)nc32)[C@@H](O)[C@H]1O (stereo not given in full)
1.2	1.1	Nc1nc(O)c2ncn([C@H]3O[C@@H](COP(=O)(O)OP(=O)(O)OP(=O)(O)O)[C@H](O)[C@@H]3O)c2n1
0.85	0.85	Nc1nc(O)c2ncn(C3OC(COP(=O)(O)OP(=O)(O)OP(=O)(O)O)CC3O)c2n1 (stereo not given)
2.38	1.77	O=P(O)(O)OP(=O)(O)OP(=O)(O)OC[C@@H]1OC(n2cnc3c(O)nc(Nc4ccc(F)cc4)nc32)[C@@H](O)[C@H]1O (stereo not given in full)
0.09	0.11	O=P(O)(O)OP(=O)(O)OP(=O)(O)OC[C@@H]1OC(n2cnc3c(O)ncnc32)[C@@H](O)[C@H]1O (stereo not given in full)
0.0018	0.0014	Nc1nc(O)c2ncn(COC(CO)COP(=O)(O)OP(=O)(O)OP(=O)(O)O)c2n1 (stereo not given)
0.0011	0.0012	Nc1nc2c(ncn2COCCOP(=O)(O)OP(=O)(O)OP(=O)(O)O)c(=O)[nH]1
0.05	0.08	Nc1nc(O)c2ccn(C3O[C@@H](COP(=O)(O)OP(=O)(O)OP(=O)(O)O)[C@H](O)[C@@H]3O)c2n1 (stereo not given in full)
0.05	0.04	O=P(O)(O)OP(=O)(O)OP(=O)(O)OC[C@@H]1OC(n2cnc3c(O)nc(Br)nc32)[C@@H](O)[C@H]1O (stereo not given in full)
0.002	0.0024	CN1CN(C2O[C@@H](COP(=O)(O)OP(=O)(O)OP(=O)(O)O)[C@H](O)[C@@H]2O)c2nc(N)nc(O)c21 (stereo not given in full)
0.18	0.28	Nc1nc2c(ncn2[C@H]2CC[C@@H](COP(=O)(O)OP(=O)(O)OP(=O)(O)O)O2)c(=O)[nH]1
6	3.3	CCCCc1ccc(Nc2nc(O)c3ncn(C4O[C@@H](COP(=O)(O)OP(=O)(O)OP(=O)(O)O)[C@H](O)[C@@H]4O)c3n2)cc1 (stereo not given in full)
1.34	1.14	Cc1ccc(Nc2nc(O)c3ncn(C4O[C@@H](COP(=O)(O)OP(=O)(O)OP(=O)(O)O)[C@H](O)[C@@H]4O)c3n2)cc1 (stereo not given in full)
